Results from different studies.
Compare with care: the assays were run in different laboratories.
Target: Peripheral plasma membrane protein CASK (CASK, Homo sapiens, UniProt O14936)
Residues used in one study (O14936 1-926): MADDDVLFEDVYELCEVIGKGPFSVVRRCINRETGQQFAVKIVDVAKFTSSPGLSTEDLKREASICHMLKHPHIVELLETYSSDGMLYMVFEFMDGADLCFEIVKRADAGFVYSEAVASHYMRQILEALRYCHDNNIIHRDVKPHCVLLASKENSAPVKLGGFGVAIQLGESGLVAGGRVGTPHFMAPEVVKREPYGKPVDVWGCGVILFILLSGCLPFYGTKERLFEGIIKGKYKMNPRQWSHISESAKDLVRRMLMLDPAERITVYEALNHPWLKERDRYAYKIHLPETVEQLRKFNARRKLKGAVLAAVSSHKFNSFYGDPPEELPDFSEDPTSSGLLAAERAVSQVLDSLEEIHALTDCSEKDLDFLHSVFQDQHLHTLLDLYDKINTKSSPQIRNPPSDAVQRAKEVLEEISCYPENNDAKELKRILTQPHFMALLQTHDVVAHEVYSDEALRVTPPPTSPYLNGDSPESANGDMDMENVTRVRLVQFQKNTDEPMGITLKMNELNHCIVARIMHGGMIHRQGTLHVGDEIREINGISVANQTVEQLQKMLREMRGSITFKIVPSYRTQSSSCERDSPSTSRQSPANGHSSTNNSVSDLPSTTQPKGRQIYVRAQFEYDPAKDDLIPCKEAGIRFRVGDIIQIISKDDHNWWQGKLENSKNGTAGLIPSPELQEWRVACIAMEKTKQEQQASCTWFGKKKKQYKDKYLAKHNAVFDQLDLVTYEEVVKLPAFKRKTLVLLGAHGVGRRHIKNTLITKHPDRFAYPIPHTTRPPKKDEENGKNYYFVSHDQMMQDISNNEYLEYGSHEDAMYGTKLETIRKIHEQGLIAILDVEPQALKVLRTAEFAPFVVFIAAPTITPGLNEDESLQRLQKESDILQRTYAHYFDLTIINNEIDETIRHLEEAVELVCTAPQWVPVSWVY

With `O=C(Nc1c[nH]nc1C(=O)NC1CCNCC1)c1cc(F)cc(F)c1` the remaining binding was 66% (binding, competition with immobilised ligand; 1 µM).
The remaining binding of `CCC(=N\O)/C(C)=C/c1ccc(F)cc1` is reported as 70% (cell-free assay, competition with immobilised ligand; 1 µM).
`C[C@H]1CCN(c2nccc(-c3cnn4ncccc34)n2)C1` has a remaining binding of 74% (binding; 1 µM).
`O=c1nc(-c2ccccn2)sc2ccccc12` gave a remaining binding of 84% (binding, competition with immobilised ligand; 1 µM).
The remaining binding of `O=C(c1ccc(Nc2ncc(Cl)c(-c3ccc(Cl)s3)n2)cc1)N1CCC(N2CCCC2)CC1` is reported as 87% (binding, competition with immobilised ligand; 1 µM).
The remaining binding of `C[C@@H](c1ccc(-n2cnc3c(N)ncnc32)cc1)N1CCc2nn(C)c(Cc3ccccc3)c2C1=O` is reported as 80% (binding, competition with immobilised ligand; 0.1 µM).
The remaining binding of `c1cnn2ncc(-c3ccnc(N4CCC45COC5)n3)c2c1` is reported as 81% (binding; 1 µM).
`CNC(=O)[C@@H]1CC[C@@H](n2c(-c3ccc4cnccc4c3)nc3ccc(C(=O)NCc4cccc(C(N)=O)c4)cc32)C1` gave a remaining binding of 82% (binding, competition with immobilised ligand; 1 µM).
With `CN(CCCC(F)(F)F)c1nccc(-c2cnn3ncccc23)n1` the remaining binding was 100% (binding; 1 µM).
For `COc1cnc(Nc2cccc(S(N)(=O)=O)c2)nc1N1CCN(c2ccccc2)C(=O)C1`, the remaining binding was 79% (binding, competition with immobilised ligand; 1 µM).
`Cc1nc(C2CCN(C(=O)c3ccc(OC(F)(F)F)cc3N)CC2)c2ncc(N3CCN(C)CC3)cc2n1` has a remaining binding of 87% (cell-free assay, competition with immobilised ligand; 1 µM).
`N[C@@H]1CCN(c2nccc(-c3cnn4ncccc34)n2)C1` gave a remaining binding of 100% (binding; 1 µM).
For `CCN1CCN(Cc2ccc(C(=O)Nc3ccc(C)c(Oc4ccc5c(c4)CC(=O)N5)c3)cc2C(F)(F)F)CC1`, the remaining binding was 100% (binding, competition with immobilised ligand; 1 µM).
For `O=C(Nc1cccnn1)N1CCC(=Cc2cccc(Oc3ccc(C(F)(F)F)cn3)c2)CC1`, the remaining binding was 92% (cell-free assay, competition with immobilised ligand; 1 µM).
`COc1ccnn2ncc(-c3ccnc(N(C)C)n3)c12` has a remaining binding of 96% (binding; 1 µM).
With `Cn1nc(C(=O)NCc2ccc(C(=O)O)cc2)cc1-c1ccc2[nH]ccc2c1` the remaining binding was 69% (cell-free assay, competition with immobilised ligand; 0.1 µM).
`O=C(c1ccc(Nc2ncc(Cl)c(-c3cc4ccccc4s3)n2)cc1)N1CCC(N2CCCC2)CC1` gave a remaining binding of 74% (binding, competition with immobilised ligand; 1 µM).
`CCCCN(CCCC)C(=O)CN1C[C@@H](c2cc(OC)c3c(c2)OCO3)[C@H](C(=O)O)[C@H]1CC(C)(C)CCC` gave a remaining binding of 90.5% (cell-free assay, competition with immobilised ligand; 1 µM).
`Nc1ncc2c(n1)-c1c([nH]c3ccc(C#CC4CC4)cc13)CCCC2` gave a remaining binding of 88% (binding, competition with immobilised ligand; 1 µM).
`O=C(NCCCN1CCOCC1)c1ccc(Nc2ncc(Cl)c(-c3ccc(Cl)s3)n2)cc1` has a remaining binding of 98% (binding, competition with immobilised ligand; 1 µM).
`CN(C)c1nccc(-c2cnn3ncccc23)n1` has a remaining binding of 90% (binding, competition with immobilised ligand; 1 µM).
